The source made the active and inactive calls. The calls are words filed in the database; no cut-off is given here.
Columns and labels:
Aorta [1] = experiment: Antiangiogenic activity in Wistar rat aortic ring assessed as complete inhibition of microvessel sprouting at 25 uM after 7 days by phase-contrast microscopy; format: functional, tissue-based
Aorta [2] = experiment: Antiangiogenic activity in Wistar rat aortic ring assessed as complete inhibition of microvessel sprouting at 2.5 uM after 7 days by phase-contrast microscopy relative to steperoxide A; format: functional
HUVEC [3] = experiment: Antiangiogenic activity in HUVEC assessed as inhibition of tube formation at 25 uM after 12 hrs by light microscopy matrigel based assay; format: functional; conditions: Homo sapiens
Outline: (§1)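 HUVECs (passages 3–7) at 1 × 10^5 cells/mL in HuMedia EG2 with compound or DMSO seeded onto solidified Matrigel. Incubated 12 h at 37 C, 5% CO2. Tube formation observed under inverted light microscope at 40× and photographed.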

HUVEC [4] = experiment: Antiangiogenic activity in HUVEC assessed as inhibition of VEGF-induced endothelial migration at > 5 uM after 6 hrs using Diff-Quik staining by modified Boyden chamber based chemotactic migration assay; format: functional, cell-based; conditions: Homo sapiens
Outline: (§2)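 Modified Boyden chamber, 8 μm membrane coated with 0.1% gelatin. HUVECs (2.5 × 10^5 cells/mL) in Medium 199 with 0.1% BSA in upper chamber. Lower well held Medium 199, 0.1% BSA, VEGF 10 ng/mL, with or without compound. After 6 h at 37 C, migrated cells methanol-fixed, Diff-Quik stained, counted in three fields at 200×.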

HUVEC [5] = experiment: Antiangiogenic activity in HUVEC assessed as inhibition of VEGF-induced endothelial migration after 6 hrs using Diff-Quik staining by modified Boyden chamber based chemotactic migration assay; format: functional, cell-based; conditions: Homo sapiens; outline: as §2
HUVEC [6] = experiment: Antiangiogenic activity in HUVEC assessed as inhibition of tube formation at 2.5 to 10 uM after 12 hrs by light microscopy matrigel based assay; format: functional, cell-based; conditions: Homo sapiens; outline: as §1
Mus musculus [7] = experiment: Antiangiogenic activity in C57BL/6 mouse assessed as decrease in hemoglobin level at 10 uM, sc after 7 days using hematoxylin eosin staining by matrigel plug assay relative to control; format: functional, organism-based
Outline: (§3)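 C57BL/6 mice, male, three per group; 0.5 mL Matrigel with bFGF (10 ng/mL) plus compound (10 μM) or DMSO vehicle injected subcutaneously, allowed to form a plug. After 7 days, plugs excised, formaldehyde-fixed, paraffin-embedded, sectioned, H&E stained. Plug hemoglobin quantified by QuantiChrom kit against hemoglobin standard. Means ± SEM; ANOVA with Dunnett or Student's t test.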

HUVEC [8] = experiment: Antiangiogenic activity in HUVEC assessed as complete inhibition of tube formation at 50 uM after 12 hrs by light microscopy matrigel based assay; format: functional, cell-based; conditions: Homo sapiens; outline: as §1
[9] = biological target: T1, Mitogen-activated protein kinase; ERK1/ERK2 (Homo sapiens) (UniProt P27361+P28482); experiment: Inhibition of VEGF-stimulated ERK1/2 activation in HUVEC after 1 hr by Western blot analysis; format: protein assay
T1 sequence (P27361 whole entry, looked up): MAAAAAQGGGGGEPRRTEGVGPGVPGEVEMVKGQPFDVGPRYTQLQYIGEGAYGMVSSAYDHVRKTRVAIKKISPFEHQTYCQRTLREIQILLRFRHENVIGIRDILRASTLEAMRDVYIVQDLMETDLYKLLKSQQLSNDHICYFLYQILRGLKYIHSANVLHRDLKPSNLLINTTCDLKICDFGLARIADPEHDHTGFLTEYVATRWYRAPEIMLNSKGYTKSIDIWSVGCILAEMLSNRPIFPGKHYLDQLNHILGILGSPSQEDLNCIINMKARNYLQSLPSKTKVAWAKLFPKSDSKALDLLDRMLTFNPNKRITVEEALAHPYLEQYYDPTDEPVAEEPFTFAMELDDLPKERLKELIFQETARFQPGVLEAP
T1 sequence (P28482 whole entry, looked up): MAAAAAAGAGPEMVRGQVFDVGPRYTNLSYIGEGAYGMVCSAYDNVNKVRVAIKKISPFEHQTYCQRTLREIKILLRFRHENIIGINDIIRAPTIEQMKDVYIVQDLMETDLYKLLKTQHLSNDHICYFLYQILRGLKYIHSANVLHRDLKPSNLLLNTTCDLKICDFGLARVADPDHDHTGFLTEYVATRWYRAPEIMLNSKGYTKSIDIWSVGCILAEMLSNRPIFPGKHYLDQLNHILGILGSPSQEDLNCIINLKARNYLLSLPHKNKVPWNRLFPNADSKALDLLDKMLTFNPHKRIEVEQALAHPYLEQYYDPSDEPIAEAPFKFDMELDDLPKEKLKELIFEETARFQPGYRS
Outline: (§4)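 Confluent HUVECs starved 16 h in RPMI 1640 with 5% FBS. Pretreated 60 min with compound (2.5–10 μM) or vehicle, then stimulated with VEGF 10 ng/mL for 10 min. Lysates (50 μg protein) run on SDS-PAGE under reducing conditions. Blots probed for phospho-Erk1/2 or phospho-Akt and total proteins; chemiluminescence detection.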

HUVEC [10] = experiment: Antiproliferative activity against HUVEC at 25 uM after 72 hrs by WST8 assay; format: functional; conditions: Homo sapiens
Outline: (§5)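 HUVECs at 1.5 × 10^4 cells/mL plated and grown 24 h. Medium then replaced with HuMedia EG2 containing compound or DMSO for 72 h at 37 C, 5% CO2. Proliferation read by WST-8 absorbance at 450 nm.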

Aorta [11] = experiment: Antiangiogenic activity in Wistar rat aortic ring assessed as complete inhibition of microvessel sprouting at 2.5 uM after 7 days by phase-contrast microscopy; format: functional, tissue-based
HUVEC [12] = experiment: Inhibition of VEGF-stimulated Akt phosphorylation in HUVEC at 2.5 to 10 uM after 1 hr by Western blot analysis; format: cell-based; conditions: Homo sapiens; outline: as §4
HUVEC [13] = experiment: Antiproliferative activity against HUVEC after 72 hrs by WST8 assay; format: functional, cell-based; conditions: Homo sapiens; outline: as §5
[14] = biological target: T1, Mitogen-activated protein kinase; ERK1/ERK2 (Homo sapiens); experiment: Inhibition of VEGF-stimulated ERK1/2 phosphorylation in HUVEC at 2.5 to 10 uM by Western blot analysis; format: protein assay; conditions: TDE = time-dependent effect; outline: as §4
Mus musculus [15] = experiment: Antiangiogenic activity in C57BL/6 mouse assessed as inhibition of bFGF-induced neovascularization at 10 uM, sc after 7 days by matrigel plug assay relative to control; format: functional, organism-based; outline: as §3

CC1(C)C=CC(=O)[C@@]2(C)OO[C@@H]3C[C@]12CCC3O (stereo partly drawn) was tested, and the Activity (Aorta [1]) was “Active”.

With CC1(C)CCC(=O)[C@@]2(C)OO[C@@H]3C[C@@]12CCC3(O)CO (stereo partly drawn) the Activity (Aorta [1]) was “inactive”.

With CC1(C)CCC(=O)[C@@]2(C)OO[C@@H]3C[C@@]12CC[C@H]3O the Activity (Aorta [1]) was “inactive”.

In the case of CC1(C)C=CC(=O)[C@@]2(C)OO[C@@H]3C[C@]12CCC3(O)CO (stereo partly drawn) [MERULIN C], the “fold change (FC)” value (Aorta [2]) is reported as 10, the inhibition at 25 µM (HUVEC [3]) is reported as 50% and the Activity (HUVEC [4]) is reported as “Active”. For the same compound, the Activity (HUVEC [5]) was “Dose-dependent effect”, the inhibition (HUVEC [6]) was “inactive” and the Activity (Mus musculus [7]) was “Active”. The inhibition (HUVEC [8]) was “Active”, the inhibition [9] was “Dose-dependent effect” and the inhibition at 25 µM (HUVEC [10]) was 90%. The Activity (Aorta [11]) was “Active”, the inhibition (HUVEC [12]) was “inactive” and the Activity (HUVEC [13]) was “Dose-dependent effect”. The IC50 (HUVEC [13]) was 900 nM, the inhibition [14] was “tde” and the Activity (Mus musculus [15]) was “Active”.

— ChEMBL document CHEMBL2016456, “Antiangiogenic effect of chamigrane endoperoxides from a Thai mangrove-derived fungus” (J Nat Prod, 2011)
